# Assay outcomes deposited in PubChem by several laboratories.
# FAS TE block: inhibitors of human fatty acid synthase thioesterase domain; P49327; recombinant FAS-TE, OMFH fluorogenic substrate, fluorescence endpoint; inhibition, % at 15 µM; 0.67% of 360,000 active; AID 602261;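 active = compounds whose normalised, plate-corrected inhibition of enzyme fluorescence in the single-dose primary screen is 50% or more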;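 note: 0% = DMSO with enzyme and 100% = substrate without enzyme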
# SENP1 FRET inh: inhibitors of human SENP1 SUMO protease catalytic domain; recombinant SENP1 catalytic domain, CyPet-SUMO1-YPet FRET cleavage; inhibition, % at 10 µM; 0.21% of 360,000 active; AID 624204;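 active = inhibition at least 30% at 10 µM, raw YFP signal under a set limit, fluorescence ratio 0.5 to 1.5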;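 note: 0% = enzyme with DMSO and 100% = no enzyme wells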
# Target sequence (Q9P0U3 419-644 limits assumed): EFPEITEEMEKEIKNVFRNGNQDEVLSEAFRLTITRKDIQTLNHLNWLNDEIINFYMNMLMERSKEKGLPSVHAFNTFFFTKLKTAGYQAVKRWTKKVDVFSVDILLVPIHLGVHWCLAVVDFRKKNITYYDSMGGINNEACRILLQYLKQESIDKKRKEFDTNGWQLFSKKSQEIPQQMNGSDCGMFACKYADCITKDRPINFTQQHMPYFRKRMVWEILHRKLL
#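 Test system: recombinant human SENP1 catalytic domain, His6-tagged / Medium: pH 8 Tris buffer with EDTA, NaCl, BME, BSA, NP40, catalase / Also added: SUMO1 FRET substrate flanked by Cypet and Ypet, 25 nM / Times: 50 min reaction at room temperature / Signal: FRET, CFP and YFP emission / Control set: no-enzyme low control and enzyme-plus-DMSO high control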
# NR3A LBD binder: modulates the human NR3A ligand-binding domain; NR3A LBD differential scanning fluorimetry, Tm shift; 0% = protein alone, 100% = glycine-bound protein; Tm shift relative to glycine control, % at 25 µM; 2.5% of 340,000 active; AID 1259313;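 active = melting temperature shift of at least 10% of the positive control shift, at one fixed dose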
# Cardio protect: modulators protecting cardiomyocytes from myocardial damage. protection from H2O2 cell death, % at 20 µM. 0.63% of 360,000 active. H9c2 cardiomyocytes, H2O2 injury protection, ATPLite, 2 h;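 active = compounds giving at least 50% protection of heart cells from peroxide-induced death in the single-dose screen, raw or plate-pattern-corrected value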;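 note: 0% = DMSO wells with peroxide and 100% = DMSO wells without peroxide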
# hiPSC survival: hiPSC single-cell survival enhancement; ATPlite luminescence; 100% = ROCK inhibitor wells, 0% = DMSO; survival enhancement, % at 20 µM; 0.044% of 360,000 active; AID 602274; in the data active = survival enhancement above about 18%;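 note: cells exposed to compounds for 16 hours before the ATP read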
# Arr AP2 block: inhibitors of human beta-arrestin and AP2 interaction. FITC-arrestin peptide / GST-AP2 beads, flow cytometry; AP2 beta2 appendage carries R879A mutation. inhibition, % at 10 µM. 0.31% of 340,000 active;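 active = inhibition above a set limit, near 3 SD of compounds lacking own fluorescence, cut at about 54% in these data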;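 note: plate controls were DMSO wells for no effect and 5 µM unlabelled arrestin peptide for full effect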
#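 system = GST-tagged AP2 beta2-adaptin appendage (R879A) on 4 µm glutathione beads | reagent = FITC-labelled arrestin peptide probe, 50 nM final | schedule = compound with beads 12 min RT, then probe 1 h RT | signal = HyperCyt-sampled flow cytometry, FL1 channel, ex 488/em 535 nm | read-out = percent response from loss of bead-bound FITC fluorescence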
# An asterisk follows results filed as active; / = not tested or not shown. A selection: hits, their analogues and other compounds. The true share with any hit is near 4%.
SMILES,FAS TE block,SENP1 FRET inh,NR3A LBD binder,Cardio protect,hiPSC survival,Arr AP2 block
CCCCCCCCN1C(=O)[C@H](CC(=O)NCc2ccc(C)o2)C[C@@]2(C(=O)OC)CCCCC=C12,7.6,-4.2,/,/,-0.2,/
O=C(Nc1ccccc1)Nc1ccc(Nc2ccccc2)cc1,1.3,-1.3,29.2*,-2.6,-0.4,-2.0
C=CCn1cnc2c(c1=O)c1nc3ccccc3nc1n2/N=C/c1ccccn1,-4.4,-5.1,-1.5,97.8*,-1.3,0.5
COc1cc2c(cc1NC(=O)CSc1ccccn1)oc1ccccc12,28.9,-0.4,0.3,-8.6,0.5,18.5
CCCCNc1c(-c2ccc(SC(C)CC)cc2)nc2cnccn12 (stereo not drawn),55.4*,-31.7,-2.7,-9.8,1.9,6.2
CNC(=O)C[C@H]1C(=O)N(c2ccc(OC)cc2)C[C@@H]1CSC,-9.1,1.0,/,7.1,1.3,/
CCn1c(SCC(=O)Nc2ccccc2N2CCCCC2)nc2c1c(=O)n(C)c(=O)n2C,24.0,0.4,-23.1,61.7*,0.9,-6.7
CN(Cc1ccccc1)C(=O)[C@@H]1CCCN1C(=O)[C@@H]1CCCN1C(=O)c1ccc(Cl)cc1,-12.5,1.6,/,/,-0.1,/
CCc1ccc(CN(Cc2cccnc2)C(=O)/C=C/c2ccc(OC)cc2)cc1,0.6,-52.5,-0.6,-12.3,0.7,2.5
C=CC[C@@H](CC(=O)N(CCO)Cc1ccccc1)C(=O)NC[C@H](OC(=O)[C@@H](CC=C)Cc1ccc(F)cc1)c1ccccc1,24.0,1.2,-5.0,0.7,-0.2,/
O=C(CN1CC(=O)Oc2ccccc21)OCC(=O)c1ccccc1,-5.1,2.9,3.0,42.8,-0.6,1.0
O=C(N/N=C/c1c[nH]c2ccccc12)C1CC1c1ccccc1 (stereo not drawn),13.1,-0.3,10.4*,-21.9,6.9,0.3
COCCN1Cc2cccc(C(=O)Nc3cccc(-c4nc5ccccc5[nH]4)c3)c2C1=O,4.9,1.0,-6.8,54.1*,-0.3,-14.9
CCOC(Cn1c(SCc2cc(C(C)=O)ccc2OC)nc2ccccc2c1=O)OCC,-14.8,-0.2,13.0*,0.3,-2.0,-2.6
O=C(N/N=C/C=C\c1ccccc1[N+](=O)[O-])c1cc(-c2ccc3ccccc3c2)n[nH]1,13.1,-1.3,18.1*,0.3,-0.9,-3.8
Cc1cc(Br)cn2c(Cc3ccsc3)c(C3CCCCC3)nc12,-11.6,-9.4,/,-3.2,-1.5,/
O=C(NCC(c1ccco1)N1CCCC1)c1cc2cc(Cl)ccc2o1 (stereo not drawn),-1.2,-3.7,0.4,-2.0,0.5,15.9
C=CCN(c1ccc(F)cc1)S(=O)(=O)c1cc(C(=O)NC2CC2)ccc1Cl,0.3,0.9,/,-3.8,6.7,/
Cc1ccc2nc(-c3ccc(C#N)cc3)c(Cc3ccccc3C(F)(F)F)n2c1,31.0,-5.0,/,-4.1,-1.6,/
O=C(N/N=C/c1ccc(O)cc1)c1cc(-c2ccccc2)nc2ccccc12,3.4,1.3,13.4*,11.0,0.0,37.8
COc1ccc2c(c1)CC/C(=C/c1ccco1)C2=O,15.5,-17.0,0.7,-25.4,-1.7,-2.4
COC(=O)c1c(NC(=O)c2nc3ccccc3s2)sc2c1CCN(C(C)=O)C2,9.3,-45.7,-0.5,58.3*,1.6,-2.0
CCN(CC(=O)Nc1c(F)cccc1F)C(=O)c1ccc2ccccc2n1,-7.6,1.5,15.5*,-1.5,-0.5,5.4
O=C(NC(NC(=S)Nc1ccccc1O)C(Cl)(Cl)Cl)c1ccco1 (stereo not drawn),-8.3,7.6,0.2,6.2,0.3,1.2
COc1ccc(OCCOC(=O)Nc2ccccc2)cc1,8.0,0.9,33.2*,-6.6,-1.7,-3.6
CCN(CC(=O)Nc1c(F)cccc1F)C(=O)c1n[nH]c2ccccc12,-5.2,0.2,-0.3,3.7,-0.1,37.6
O=C(COC(=O)CCc1c[nH]c2ccccc12)NCc1ccccc1,-4.4,1.8,11.6*,6.3,-1.6,-6.7
COc1cc2c(cc1OC)C(c1ccc3c(c1)OCO3)C1=C(CC(C)(C)CC1=O)N2 (stereo not drawn),4.7,-7.9,0.3,72.3*,0.5,-8.9
C[C@H]1CN([C@@H](C)CO)C(=O)c2cc(Br)cnc2O[C@H]1CN(C)C(=O)Cc1ccccn1,-5.7,-5.9,/,-8.8,-0.5,/
Cc1ccc(N2CCN(C(C(=O)Nc3c(C)cccc3C)c3cc4ccccc4o3)CC2)cc1 (stereo not drawn),/,-0.8,/,/,/,/
